Results of several laboratories.
Lines come from different studies, so protocols differ.
PKM: Pyruvate kinase PKM (PKM, Homo sapiens, UniProt P14618)
CDK2: Cyclin-dependent kinase 2 (CDK2, Homo sapiens, UniProt P24941)
HTR6: 5-hydroxytryptamine receptor 6 (HTR6, Homo sapiens, UniProt P50406)
SIRT6: NAD-dependent protein deacylase sirtuin-6 (SIRT6, Homo sapiens, UniProt Q8N6T7)
STAT3: Signal transducer and activator of transcription 3 (STAT3, Homo sapiens, UniProt P40763)
HTR7: 5-hydroxytryptamine receptor 7 (HTR7, Homo sapiens, UniProt P34969)
OR5K1 A2T/T15M/Y193C: OR5K1 (Homo sapiens, UniProt Q8NHB7, A2T/T15M/Y193C)
OR5K1: OR5K1 (Homo sapiens, UniProt Q8NHB7)

CC(=O)N[C@H](C(=O)N[C@@H](CC(N)=O)C(=O)N[C@@H](CCCCN)C(=O)N[C@@H](C)C(=O)N[C@@H](CC(C)C)C(=O)N1CCC[C@H]1C(=O)N[C@@H](C)C(=O)N[C@@H](CC(C)C)C(=O)N1CCC[C@H]1C(=O)N[C@H](C(=O)N[C@@H](C)C(N)=O)C(C)C)C(C)C  Kd (Tyrosine-protein kinase Fyn, SH3 (FYN, Homo sapiens, UniProt P06241); binding, ITC; pH 7): 70 µM
c1cncc(-c2cccc(Nc3nccc(NC4CCCCC4)n3)c2)c1  Kd (Serine/threonine-protein kinase D3 (PRKD3, Homo sapiens, UniProt O94806); binding, competition with immobilised ligand): 1.7 µM
Cc1ccc(NS(=O)(=O)c2cc3c(cc2N[C@@H](C)CO)CCC(=O)N3)cc1Cl  AC50 (PKM; enzyme activity, activator): 6.1 µM
CC(=O)N=S(=O)(O)c1ccc(N/C=C2\C(=O)Nc3ccc4ncsc4c32)cc1  Kd (CDK2; binding, ITC): 0.194 µM
C[C@@H](CO)Nc1cc2c(cc1S(=O)(=O)Nc1ccc(F)c(Cl)c1)CCC(=O)N2  AC50 (PKM; enzyme activity, activator): 0.13 µM
Cc1nc2cc(OCCCCN3CCN(c4cccc(Cl)c4Cl)CC3)ccc2s1  Ki (HTR6; cell-free assay, radioligand): 0.72 µM
O=C(Nc1cc(C2CCCCC2)[nH]n1)c1ccc(Br)cc1  Kd (CDK2; binding, ITC): > 100 µM
COc1ccc2c(Oc3ccc4c(C(=O)Nc5ccccc5N)cccc4c3)ccnc2c1  IC50 (Sodium channel protein type 5 subunit alpha (SCN5A, Homo sapiens, UniProt Q14524); ion current, inhibitor): > 10 µM
Cc1cccc(Sc2ccc(CONC(=O)c3ccc(C(N)=O)cc3)cc2C(F)(F)F)c1  IC50 (SIRT6; enzyme activity, inhibitor, fluorescence): 1.81 µM
Cc1cc(C)c(S(=O)(=O)N(C)CC(=O)N(Cc2cc(C(C)(C)C)cc(C(C)(C)C)c2)c2ccc(C(=O)O)c(O)c2)c(C)c1  Ki (STAT3; ligand displacement, FP): 19.7 µM
CN1CCN(C2=Nc3ccccc3Oc3ccc(Cl)cc32)CC1  Ki (HTR7; ligand displacement, radioligand; cell membranes): 0.258 µM
CCc1nccnc1OC  EC50 (OR5K1 A2T/T15M/Y193C; cAMP, agonist): 578 µM
Cc1cnc(-c2ccc(-c3ccc(NC(=O)Nc4c(F)cc(F)cc4F)cc3F)c3c2C(=O)NC3)[nH]1  Kd (Mitogen-activated protein kinase kinase kinase kinase 1 (MAP4K1, Homo sapiens, UniProt Q92918); binding, competition with immobilised ligand): 0.0072 µM
Nc1nc2c(ncn2[C@@H]2O[C@H](COP(=O)(O)OP(=O)(O)O)[C@@H](OP(=O)(O)OP(=O)(O)O)[C@H]2O)c(=O)[nH]1  Kd (Xanthine-guanine phosphoribosyltransferase (Escherichia coli, UniProt P0A9M5); binding, ITC): 3.2 µM
Cc1cc2nc3c(=O)[nH]c(=O)nc-3n(C[C@H](O)[C@H](O)[C@H](O)COP(=O)(O)OP(=O)(O)OC[C@H]3O[C@@H](n4cnc5c(N)ncnc54)[C@H](O)[C@@H]3O)c2cc1C  Kd (Nucleolysin TIAR (Homo sapiens, UniProt Q01085); binding; lysate): 0.011 µM
COc1cccc(CONC(=O)c2ccc(C(N)=O)cc2)c1  IC50 (SIRT6; enzyme activity, inhibitor, fluorescence): 6.49 µM
Cc1ccc(NS(=O)(=O)c2cc3c(cc2-c2ccccc2)NC(=O)CO3)cc1C  AC50 (PKM; enzyme activity, activator): > 20 µM
COc1cccc(Sc2ccc(CONC(=O)c3ccc(C(N)=O)cc3)cc2C(F)(F)F)c1  IC50 (SIRT6; enzyme activity, inhibitor, fluorescence): 1.12 µM
Cc1cnc(C)cn1  EC50 (OR5K1; cAMP, agonist): > 1500 µM
CC(C)[C@@H](CC[C@@H](C)[C@H]1CC[C@H]2[C@@H]3[C@H](O)C[C@H]4C[C@@H](NCCCNCCCCNCCCN)CC[C@]4(C)[C@H]3CC[C@]12C)OS(=O)(=O)O  Ki (Receptor-type tyrosine-protein phosphatase C (PTPRC, Homo sapiens, UniProt P08575); enzyme activity, inhibitor): 18 µM
CN(CC(=O)N(Cc1cc(C(C)(C)C)cc(C(C)(C)C)c1)c1ccc(C(=O)O)c(O)c1)S(=O)(=O)c1c(F)c(F)c(F)c(F)c1F  Ki (STAT3; ligand displacement, FP): 37.5 µM
CC[C@H](NC(=O)[C@H](CS(=O)(=O)CC1CC1)N[C@@H](c1ccc(F)cc1)C(F)(F)F)C(=O)C(=O)NC1CC1  Ki (Cathepsin B (CTSB, Homo sapiens, UniProt P07858); enzyme activity, inhibitor, fluorescence; with preincubation): 0.00033 µM
Cc1ccc(NS(=O)(=O)c2cc3c(cc2Cl)NC(=O)CO3)cc1C  AC50 (PKM; enzyme activity, activator): 0.26 µM
NC(=O)c1ccc(C(=O)NOCc2ccc(-n3cccn3)cc2)cc1  IC50 (SIRT6; enzyme activity, inhibitor, fluorescence): 2.23 µM
Cc1cnc(C)c(C)n1  EC50 (OR5K1 (Homo sapiens, UniProt Q8NHB7, F62L); cAMP, agonist): 376 µM
Cc1ccc(C(=O)Nc2ccc(Oc3cc4cnn(C)c4cc3-c3cn[nH]c3)c(F)c2)c(=O)n1-c1ccc(F)cc1  IC50 (Vascular endothelial growth factor receptor 3 (FLT4, Homo sapiens, UniProt P35916); enzyme activity in cells, inhibitor): > 0.316 µM
NC(=O)c1ccc(C(=O)NOCc2ccc3nccnc3c2)cc1  IC50 (SIRT6; enzyme activity, inhibitor, fluorescence): 65 µM
CCc1ncc(C)nc1CC  EC50 (OR5K1 A2T/T15M/Y193C; cAMP, agonist): 102 µM
NC(=O)c1ccc(C(=O)NOCc2ccc(Sc3ccccc3)c(C(F)(F)F)c2)cc1  IC50 (SIRT6; enzyme activity, inhibitor, fluorescence): 1.63 µM
CCc1nc2cc(OCCCCN3CCC(c4cccc(Cl)c4Cl)CC3)ccc2s1  Ki (HTR6; cell-free assay, radioligand): 0.96 µM
O=C(NOCc1ccc(C(F)(F)F)cc1)c1ccc(CO)cc1  IC50 (SIRT6; enzyme activity, inhibitor, fluorescence): 6.68 µM
CN(C)CCSc1nc2ccccc2cc1-c1ccccc1  Ki (HTR7; ligand displacement, radioligand; cell membranes): 0.393 µM
Cc1cc(NS(=O)(=O)c2cc3c(cc2F)NC(=O)CC3)ccc1Cl  AC50 (PKM; enzyme activity, activator): 0.6 µM
CN1CCC(=C2c3ccccc3C=Cc3ccccc32)CC1  Ki (HTR7; ligand displacement, radioligand; cell membranes): 0.024 µM
Cc1ccc(NS(=O)(=O)c2ccc3c(c2)CCC(=O)N3)cc1F  AC50 (PKM; enzyme activity, activator): 0.54 µM
COc1cnccn1  EC50 (OR5K1; cAMP, agonist): > 1500 µM
O=C1CCc2cc(S(=O)(=O)Nc3ccc4c(c3)OCCO4)ccc2N1  AC50 (PKM; enzyme activity, activator): 11.1 µM
NC(=O)c1ccc(C(=O)NOCc2ccc(Sc3ccc(N)cc3)c(C(F)(F)F)c2)cc1  IC50 (SIRT6; enzyme activity, inhibitor, fluorescence): 1.8 µM
Cc1ccc(NS(=O)(=O)c2cc3c(cc2NC(C)CO)NC(=O)CC3)cc1C (stereo not shown)  AC50 (PKM; enzyme activity, activator): 0.23 µM
CC1=C(/C=C/C2=CCC[C@@]3(C)[C@H]2CC[C@@H]3[C@@](C)(O)CCCC(C)C)C[C@@H](O)CC1  EC50 (Oxysterols receptor LXR-beta (NR1H2, Homo sapiens, UniProt P55055); coactivator recruitment, agonist, TR-FRET): 0.01 to 0.1 µM
